Reference: PubChem BioAssay
Inconclusive results are not listed.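 Rule for the calls, unless noted: active = viability increase at or above a cutoff of the median across tested compounds plus 3 SD (cut at about 8.5% in these data, passing the limit was not always enough); inconclusive = some gains above the cutoff, reason not given; inactive = the rest.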

What was measured:
[1] = S. cerevisiae growth inhibition in permissive medium (OD615), pilot counter-assay for S. cerevisiae lifespan shortening project, permissive growth control (AID 705;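 active = growth inhibition above 25% in both replicates, a cutoff set 3 SD above the mean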); conditions: OD615, 24 h, at 10 µM, active compounds read high
How it was run: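 Material: engineered DeaD yeast; Compound: one dose 10 µM, DMSO 0.25% final; Detection: absorbance (optical density) at 615 nm; Buffer or medium: permissive raffinose/galactose medium; Timing: 24 h exposure, 30 °C.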

[2] = S. cerevisiae growth inhibition in restrictive medium, OD615, pilot screen, restrictive growth control, yeast lifespan reduction project (AID 706;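 active = growth inhibition above a set limit, 3 SD over mean compound inhibition, in both replicates, cut at about 43% in these data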;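 note: modified DeaD lifespan yeast strain shifted to restrictive glucose medium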); conditions: OD615, 48 h, at 10 µM, active compounds read high
How it was run: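 Buffer or medium: restrictive glucose medium (CSMM-D); test system: modified S. cerevisiae; doses: single dose of 10 µM compound final, 0.25% DMSO; schedule: 48 h compound exposure at 30 °C; detection: absorbance (optical density) measured at 615 nm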

[3] = doxorubicin toxicity protection in MRP-1 cells – H69AR cells, CellTiter-Glo, duplicate, MRP-1 activator project, pilot screen (AID 807); conditions: H69AR viability with doxorubicin, CellTiter-Glo luminescence; at 10 µM; active compounds read high;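 note: compound pretreatment 18-22 h then 72 h combined with doxorubicin; 0% = doxorubicin alone and 100% = vehicle without doxorubicin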
[4] = viability of HCT116 without oncogenic beta-catenin – human colon tumor cells, pilot screen (AID 823;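 active = cell viability at or below a set limit in both duplicate runs, the limit being the all-compound median minus 4 SD, cut at about 23% in these data, passing the limit was not always enough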;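 note: 0% = wells killed by 20 µM Hyamine and 100% = untreated DMSO cell wells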); conditions: HCT116 beta-catenin knockout viability, CellTiter-Glo, 60 h; at 10 µM; active compounds read low
[5] = viability of PTEN-null HCT116 cells – cell-based, HCT116 clonal line, CellTiter-Glo, pilot screen (AID 824;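 active = viability at or below 27.92% in each of two runs, the all-compound median minus 4 SD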;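 note: 0% = 20 µM Hyamine control and 100% = vehicle cell control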); conditions: HCT116 PTEN-deleted viability, 60 h, at 10 µM, active compounds read low
[6] = RAM pathway blockade in budding yeast – dse1pr::URA3 reporter, 5-FOA selection, pilot screen (AID 869;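 active = inhibition over a set limit, the all-compound mean plus 3 SD, in both replicate runs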;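 note: 0% = DMSO wells with no growth and 100% = 10 µM 1-NA-PP1 with full growth; RAM network block rescues cells from 5-FOA so hits raise OD615 growth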); conditions: S. cerevisiae dse1pr::URA3 5-FOA growth, OD615, 2 d; at 10 µM; active compounds read high; strain carries analog-sensitive mutant Cbk1 kinase
[7] = RAM signaling pathway blockade in yeast – S. cerevisiae, Pdr1DBD-CYC8 efflux-inhibited sensitized strain, primary screen (AID 1298;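 active = RAM network inhibition above 8.4% in each of two replicates, 3 SD over the compound average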;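 note: 0% = DMSO untreated cells without growth and 100% = 10 µM 1-NA-PP1 full growth; higher means more yeast growth rescued from 5-FOA killing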); conditions: S. cerevisiae cbk1-as DSE1-URA3 strain, 5-FOA growth OD615, 2 d; at 50 µM; active compounds read high

CCOC(=O)N1CCC(NC(=O)C2CCCN(Cc3nc(-c4cccc(Cl)c4)oc3C)C2)CC1 (stereo unspecified)
inactive: growth inhibition [1] -13.4% | growth inhibition [2] -23.4% | viability increase [3] -5.39% | viability [4] 40.4% | viability [5] 49.5% | inhibition [6] 0.715% | RAM network inhibition [7] 3.95%

Cc1ccccc1NC(=O)CN1C(=O)COc2ccc(Cl)cc21
inactive: growth inhibition [1] -14.1% | growth inhibition [2] -18% | viability increase [3] 1.63% | viability [4] 95% | viability [5] 87.9% | inhibition [6] 0.995% | RAM network inhibition [7] 4.92%

O=C(CCCOc1ccccc1)Nc1cccc(C(=O)O)c1
inactive: growth inhibition [1] -0.54% | growth inhibition [2] 3.65% | viability increase [3] 0.34% | viability [4] 96% | viability [5] 98.6% | inhibition [6] 2.61% | RAM network inhibition [7] 2.71%

COCCNC(=O)CN(c1cc(C(F)(F)F)ccc1Cl)S(C)(=O)=O
inactive: growth inhibition [1] -2.77% | growth inhibition [2] 1.25% | viability increase [3] -0.83% | viability [4] 99.9% | viability [5] 97.5% | inhibition [6] 3.02% | RAM network inhibition [7] 0.87%

CCOC(=O)c1[nH]c(=O)[nH]c1COC(=O)c1cc2ccccc2o1
inactive: growth inhibition [1] -14.6% | growth inhibition [2] -12.6% | viability increase [3] -1.09% | viability [4] 92.6% | viability [5] 105% | inhibition [6] -0.22% | RAM network inhibition [7] 2.38%

CCN1CCN(C(=O)CS(=O)(=O)Cc2nc(-c3ccc(C)cc3)oc2C)CC1
inactive: growth inhibition [1] -5.05% | growth inhibition [2] 3.62% | viability increase [3] -0.17% | viability [4] 85.2% | viability [5] 87.8% | inhibition [6] 0.805% | RAM network inhibition [7] 2.7%

N#CCc1ccc(NS(=O)(=O)c2ccc(N3CCCC3=O)cc2)cc1
inactive: growth inhibition [1] -10.7% | growth inhibition [2] -7.71% | viability increase [3] -0.69% | viability [4] 89.8% | viability [5] 88% | inhibition [6] 2.58% | RAM network inhibition [7] 0.32%

CCOC(=O)c1cccc(NC(=O)CCS(=O)(=O)c2cccc3nsnc23)c1
inactive: growth inhibition [1] -0.82% | growth inhibition [2] -22% | viability increase [3] -3.74% | viability [4] 100% | viability [5] 97% | inhibition [6] 0.99% | RAM network inhibition [7] 2.43%

CCOC(=O)c1ccc2nc(NC(=O)C(C)C)sc2c1
inactive: growth inhibition [1] -10.9% | growth inhibition [2] -10.6% | viability increase [3] -6.61% | viability [4] 78.6% | viability [5] 80% | inhibition [6] 1.98% | RAM network inhibition [7] 0.06%

O=C(CCNS(=O)(=O)c1cccc2nsnc12)NC1CCN(Cc2ccccc2)CC1
inactive: growth inhibition [1] -3.28% | growth inhibition [2] -9.7% | viability increase [3] -2.01% | viability [4] 87% | viability [5] 89% | inhibition [6] -0.175% | RAM network inhibition [7] 5.02%

CCC(=O)N=c1sc2c(OC)ccc(OC)c2n1C
inactive: growth inhibition [1] -7.02% | growth inhibition [2] -7.99% | viability increase [3] -4.85% | viability [4] 92.4% | viability [5] 91.2% | inhibition [6] 1.68% | RAM network inhibition [7] 2.04%

CCOc1cccc2sc(NC(=O)c3ccc(Br)s3)nc12
inactive: growth inhibition [1] -25.6% | growth inhibition [2] -9.82% | viability increase [3] -3.55% | viability [4] 65.4% | viability [5] 58% | inhibition [6] 2.42% | RAM network inhibition [7] 4.63%

CCN(c1cccc(C)c1)c1ncnc2nc[nH]c12
inactive: growth inhibition [1] -4.6% | growth inhibition [2] 15.6% | viability increase [3] -3.73% | viability [4] 103% | viability [5] 95.9% | inhibition [6] 0.95% | RAM network inhibition [7] 0.64%

Cc1ccn2cc(CCNC(=O)c3ccc(Br)o3)nc2c1
inactive: growth inhibition [1] -10.6% | growth inhibition [2] -12.7% | viability increase [3] -0.26% | viability [4] 93.8% | viability [5] 95.4% | inhibition [6] 3.01% | RAM network inhibition [7] 4.83%

CCN(Cc1ccccc1)C(=O)Cn1cc2c(n1)CCCC2
inactive: growth inhibition [1] -5.23% | growth inhibition [2] -2.12% | viability increase [3] 1.91% | viability [4] 94% | viability [5] 92.5% | inhibition [6] 2.06% | RAM network inhibition [7] -1.27%

CC(CCc1ccccc1)NC(=O)CSc1nccc(=O)[nH]1 (stereo unspecified)
inactive: growth inhibition [1] -20.5% | growth inhibition [2] -6.91% | viability increase [3] -0.56% | viability [4] 94.2% | viability [5] 94.5% | inhibition [6] 1.06% | RAM network inhibition [7] 2.7%

Fc1ccccc1COc1cccc(/C=N/n2cnnc2)c1
inactive: growth inhibition [1] 2.62% | growth inhibition [2] 11.6% | viability increase [3] 0.12% | viability [4] 96.2% | viability [5] 84.9% | inhibition [6] 0.35% | RAM network inhibition [7] 0.15%

COc1ccc(CN2CCCC2C(=O)Nc2ccc(OC)c(OC)c2)cc1OC (stereo unspecified)
inactive: growth inhibition [1] -5.96% | growth inhibition [2] -5.92% | viability increase [3] -2.8% | viability [4] 102% | viability [5] 97.3% | inhibition [6] 0.71% | RAM network inhibition [7] 0.26%

COc1ccc(N(CC(=O)N2CC=C(c3ccccc3)CC2)S(=O)(=O)c2c(C)noc2C)cc1
inactive: growth inhibition [1] -3.14% | growth inhibition [2] 1.52% | viability increase [3] -4.79% | viability [4] 98.1% | viability [5] 97.2% | inhibition [6] 1.41% | RAM network inhibition [7] 2.09%

COc1nc(NCCC2=CCCCC2)nc(OC)n1
inactive: growth inhibition [1] -12.2% | growth inhibition [2] 2.74% | viability increase [3] 2.72% | viability [4] 98.6% | viability [5] 99.4% | inhibition [6] 0.235% | RAM network inhibition [7] 3.01%

COCCN1C(=O)c2ccccc2C(C(=O)N2CCN(c3ccccn3)CC2)C1c1ccc(F)cc1 (stereo unspecified)
inactive: growth inhibition [1] 1.72% | growth inhibition [2] -22.7% | viability increase [3] -4.12% | viability [4] 92.2% | viability [5] 90.4% | inhibition [6] 0.335% | RAM network inhibition [7] 8.63%

COc1ccc(C2C(C(=O)N3CCN(c4ccc(OC)cc4)CC3)c3ccccc3C(=O)N2C)cc1 (stereo unspecified)
inactive: growth inhibition [1] 1.52% | growth inhibition [2] -0.315% | viability increase [3] -0.98% | viability [4] 60.6% | viability [5] 61.9% | inhibition [6] 0.215% | RAM network inhibition [7] 0.86%

CC(CCc1ccccc1)C(=O)NO (stereo unspecified)
inactive: growth inhibition [1] -6.16% | growth inhibition [2] -10.5% | viability increase [3] -3.84% | viability [4] 95.6% | viability [5] 91.6% | inhibition [6] 0.87% | RAM network inhibition [7] 1.5%

Cc1nc2ccccc2c2oc(C(=O)Nc3ccc4c(c3)OCCO4)cc12
inactive: growth inhibition [1] 6.06% | growth inhibition [2] 10.4% | viability increase [3] -1.19% | viability [4] 87.7% | viability [5] 95.3% | inhibition [6] -0.63% | RAM network inhibition [7] 8.55%

Cc1cccc(-c2noc(CCc3ccccc3)n2)c1
inactive: growth inhibition [1] -13.3% | growth inhibition [2] -12% | viability increase [3] 0.39% | viability [4] 102% | viability [5] 98.1% | inhibition [6] 1.13% | RAM network inhibition [7] 2.14%

Fc1ccc(OCc2nc(-c3ccc(Br)o3)no2)c(F)c1
inactive: growth inhibition [1] -8.99% | growth inhibition [2] -12.8% | viability increase [3] 2.67% | viability [4] 99.5% | viability [5] 97.7% | inhibition [6] 0.82% | RAM network inhibition [7] 3.12%

Cc1cccc(-c2nc(CS(=O)CC(=O)N3CCCCC3)c(C)o2)c1 (stereo unspecified)
inactive: growth inhibition [1] -8.38% | growth inhibition [2] -15.3% | viability increase [3] -0.7% | viability [4] 101% | viability [5] 92.3% | inhibition [6] 0.205% | RAM network inhibition [7] 3.41%

Cc1ccc(C)c(N2CCN(C(=O)CCc3nc4ccccc4[nH]3)CC2)c1
inactive: growth inhibition [1] 6.2% | growth inhibition [2] 7.36% | viability increase [3] 1.46% | viability [4] 80.9% | viability [5] 90.4% | inhibition [6] -0.165% | RAM network inhibition [7] -0.77%
